Assay outcomes as filed in PubChem.
Compounds with a hit are over-represented: about 4.1% of the library has one in this group of screens.
hERG protect: hERG (human) protection from proarrhythmic block; activation (rescue from dofetilide block), less the hit threshold, % at 10 µM; CHO-hERG, FluxOR thallium flux, dofetilide IC70 present; 310,000 tested, 0.51% active; Q12809;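 active means activation above the mean of controls blocked by dofetilide plus 5 SD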;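 further: thallium influx through hERG after potassium depolarization seen as dye fluorescence rise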
KCNQ1 pot: potentiates or activates the human KCNQ1 potassium channel | CHO-K1 KCNQ1, thallium flux FluxOR fluorescence; stronger effect = higher value | B-score at 10 µM | 310,000 tested, 0.35% active;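 active means fluorescence ratio B-score, a plate-corrected score, at least three library SD, with initial intensity B-score within 5 SD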
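Medium – assay buffer, equal DMSO in all wells · Material – CHO-K1 cell line with stable KCNQ1 potassium channel expression · Signal – kinetic FluxOR thallium fluorescence, 10-s 1-Hz baseline, 110-s post-stimulus read · Compound – single concentration per compound, DMSO matched to controls · Schedule – 37 °C overnight plating, 90-min dark dye load, 20-min compound pretreatment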
KCNK9 block: human KCNK9 channel inhibition | 310,000 tested, 1.2% active | AID 488922 | Q9NPC2 | B-score at 10 µM | HEK293 KCNK9, FluxOR thallium flux fluorescence; stronger effect = lower value;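 active means ratio B-score over 3 SD below the library mean, with starting fluorescence within 5 SD of its mean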;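 further: negative B-score means less thallium flux so channel inhibition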
KCNK3 block: human KCNK3 channel inhibition, primary screen. 340,000 tested, 0.84% active. B-score at 10 µM. CHO-KCNK3 thallium flux, FluxOR fluorescence; stronger effect = lower value. O14649;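 active means B-score under library mean minus 4 SD, starting fluorescence ratio at most library mean plus 5 SD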;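 further: more negative B-score means stronger inhibition of thallium flux through KCNK3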
Target sequence (O14649 whole entry, looked up): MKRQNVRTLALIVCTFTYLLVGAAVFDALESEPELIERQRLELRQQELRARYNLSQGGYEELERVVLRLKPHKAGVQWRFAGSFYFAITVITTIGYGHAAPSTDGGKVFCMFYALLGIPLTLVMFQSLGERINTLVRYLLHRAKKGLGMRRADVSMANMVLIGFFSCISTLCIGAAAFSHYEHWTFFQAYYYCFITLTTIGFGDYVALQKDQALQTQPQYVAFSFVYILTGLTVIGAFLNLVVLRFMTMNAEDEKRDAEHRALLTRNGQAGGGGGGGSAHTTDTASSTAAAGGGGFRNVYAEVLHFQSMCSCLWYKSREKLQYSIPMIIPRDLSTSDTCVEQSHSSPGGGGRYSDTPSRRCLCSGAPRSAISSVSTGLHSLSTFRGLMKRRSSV
KCC2 mod: KCC2 (human) Cl- transport modulation; B-score of Tl+ flux slope (higher = more flux/activation; lower = inhibition) at 10 µM; AID 1456; KCC2 cells, thallium flux FluoZin-2 fluorescence; 190,000 tested, 2.2% active;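 active means thallium flux slope and its plate-corrected score both differing from the plate sample mean at a set confidence after two filtering rounds, in either direction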;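 further: slope of fluorescence scaled to starting intensity during 10 to 20 s after thallium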
KCNQ1 block: blocks the human KCNQ1 potassium channel. P51787. CHO-K1 KCNQ1, FluxOR thallium flux fluorescence; stronger effect = higher value. B-score at 10 µM. 310,000 tested, 1.3% active. AID 2642;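 active means compounds whose thallium flux B-score, printed positive for inhibition, exceeds three library SD while starting fluorescence stays within three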;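 further: channel opened by potassium depolarization with thallium stimulus after 20 min compound exposure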
Of the large screens only hits and unclear results are named; the others gave an inactive call.

CCCS(=O)(=O)N1CCN=C1SCc1cccnc1	none
Cc1ccc(C(=O)C=CNNC(=O)c2ccccc2)cc1	none (no result: KCC2 mod)
CCCOc1ccc(NC(=O)CC2C(=O)N(Cc3ccccc3)C(=S)N2Cc2cccs2)cc1 (centres undefined)	KCNQ1 block 6
CCOC(=O)CN1C(c2ccccc2O)Nc2ccc(Br)cc2C1c1ccccc1 (centres undefined)	KCNK9 block -7.4
O=C(COC(=O)Cc1ccc(Cl)cc1)NCc1ccc(F)cc1	none (no result: hERG protect, KCNQ1 pot, KCNK9 block, KCC2 mod, KCNQ1 block)
Cc1ccccc1N(C(=O)c1cccs1)c1nc2ccccc2s1	KCNQ1 block 7
CC(OC(=O)C1CC(=O)N(Cc2ccco2)C1)C(=O)Nc1ccc(F)cc1Cl (centres undefined)	none (no result: hERG protect, KCNQ1 pot, KCNK9 block, KCC2 mod, KCNQ1 block)
COc1ccc(Cl)cc1CN1CCN(c2nc(C)cc(C)c2C#N)CC1	KCNK3 block -9.6 (no result: KCC2 mod)
Cc1ccccc1N=Nc1c(C)[nH]n(C(N)=S)c1=O	KCC2 mod 10.6
C(#Cc1c(-c2ccsc2)sc2ccccc12)c1ccsc1	none (no result: hERG protect, KCNQ1 pot, KCNK9 block, KCC2 mod, KCNQ1 block)
CCN(CC)S(=O)(=O)c1ccc(N2CCCCC2)c(NC(=O)/C=C/c2cc(OC)c(OC)c(OC)c2)c1	KCNK9 block -6.86
CCCn1c(=O)c(C(=O)NCCc2ccccc2)c(O)c2ccccc21	KCNQ1 block 10 (no result: KCC2 mod)
N#Cc1ccc(-c2nc3cc(Cl)ccc3c(=O)n2O)cc1	none (no result: KCC2 mod)
Cc1cccc(C(=O)NNC(=O)c2ccc(Br)cc2)c1	none (no result: KCC2 mod)
COc1ccc(CNS(=O)(=O)c2ccc(C)cc2)cc1	none (no result: KCC2 mod)
N#CC1=C(N)NC(SCC(=O)c2ccc(Cl)cc2)=C(C#N)C12CCCC2	KCNQ1 block 7
C=CCSC1=C(C#N)C(c2ccccc2Cl)C(C(=O)c2cccs2)C(O)(C(F)(F)F)N1 (centres undefined)	KCNQ1 block 10
CCN(Cc1ccccc1)c1ccc(/C=C(\C#N)c2ccccn2)cc1	none
COc1cc(C(C[N+](=O)[O-])c2c(N)n(C)c(=O)n(C)c2=O)ccc1O (centres undefined)	KCNQ1 block 6
COc1cccc2cc(C(C)N(CCCN3CCOCC3)C(=S)Nc3c(C)cccc3C)oc12 (centres undefined)	none
CC(C)=CCC/C(C)=C/COc1c2occc2cc2ccc(=O)oc12	KCNK3 block -9.8 (no result: hERG protect, KCNQ1 pot, KCNK9 block, KCC2 mod, KCNQ1 block)
O=C(CSc1ccc2nnc(-c3ccccn3)n2n1)Nc1ccccc1C(F)(F)F	none (no result: KCC2 mod)
C=CCC1(CC=C)CCCN1C(=O)c1cc(COc2ccc(C)nc2)on1	KCNQ1 block 8 (no result: KCC2 mod)
O=C(c1ccc(S(=O)(=O)N2CCCC2)cc1)N(Cc1ccco1)C1CCS(=O)(=O)C1 (centres undefined)	none
CCc1ccc(CN(C)CC(=O)Nc2ccccc2[N+](=O)[O-])cc1	none
Cc1ccc(NC(=O)c2ccc3c(c2)CCN3S(C)(=O)=O)c(C)c1	hERG protect 5.3 (no result: KCC2 mod)
Cc1ccc(N2CC(C(=O)NC3CCC(C)CC3)CC2=O)cc1 (centres undefined)	none (no result: KCC2 mod)
CCN(CC)S(=O)(=O)c1ccc(C(=O)/C=C/c2ccc(-c3ccc([N+](=O)[O-])cc3)o2)cc1	KCNK3 block -9.26
O=c1[nH]c(CN2CCCCC2)nc2c1C1(CCCCC1)Cc1ccccc1-2	none
COc1cccc(CN(C)C(=O)c2cc(-c3ccc(F)cc3)nc3ccccc23)c1	KCNK3 block -8.93, KCNQ1 block 11 (no result: KCC2 mod)
C/C(=N\Nc1nc(N2CCOCC2)nc(N2CCOCC2)n1)c1cccs1	none
Cc1ccsc1C(=O)N(c1nc2ccccc2s1)c1c(C)cccc1C	none
CCCSC1=C(C#N)C2(CCCCC2)C(C#N)=C(N)N1	KCNQ1 block 8
CCc1nc2ccc(C(=O)NCCc3ccc(OC)cc3)cc2nc1CC	none (no result: KCC2 mod)
Cc1cccc(C(=O)NC(=S)NNC(=O)c2ccc(Cl)cc2)c1	hERG protect 9.1, KCC2 mod 42
N#CC1=C(N)NC(SCC(=O)c2ccc(Br)cc2)=C(C#N)C12CCCCC2	KCNQ1 block 12
O=C(O)CCn1nnc(-c2ccccc2)n1	none
O=[N+]([O-])c1ccc(N2CCCCC2)c(-c2nn[nH]n2)c1	none
CC1CC(=O)N(c2ccc(NCc3ccccc3Cl)c([N+](=O)[O-])c2)C1=O (centres undefined)	none
CC(=O)Nc1ccc(NC(=O)CN2CCN(c3ccccn3)CC2)cc1	none (no result: KCC2 mod)
Cc1cc2cc(C)c3nnc(SCc4ccccn4)n3c2cc1C	none
C=C(C)[C@@H]1CC=C(CN2CCN(Cc3ccccc3)CC2)CC1	none (no result: KCC2 mod)
Cc1ccc(C2C(C#N)=C(N)OC3=C2C(=O)CC(C)(C)C3)s1 (centres undefined)	KCNQ1 pot 9
COc1cc(OC)c(OC)cc1/C=C1/Cc2ccccc2C1=O	none (no result: KCC2 mod)
COc1ccc(-c2nnc(Nc3nc4c(OC)cccc4s3)o2)cc1	hERG protect 12, KCNQ1 pot 50, KCC2 mod 9.5
COc1ccc(OC)c(NC(=O)CCCNC(=O)c2ccc(Cl)cc2)c1	none (no result: KCC2 mod)
CCOC(=O)C1=C(Cn2cnc3ccccc32)NC(=O)NC1c1cc(C)ccc1C (centres undefined)	hERG protect 13
Fc1ccc(OCCCCN2CCOCC2)cc1	none
COc1ccc(-c2csc3nc(C)nc(N4CCC(C)CC4)c23)cc1OC	none
CN1CCN(S(=O)(=O)c2ccc(Cl)c(C(F)(F)F)c2)CC1	none (no result: hERG protect, KCNQ1 pot, KCNK9 block, KCC2 mod, KCNQ1 block)
CCOC(=O)c1c(C)n(-c2ccc(C)cc2)c2c(C(C(C)=O)C(=O)O)c(Br)c(O)c(O)c12 (centres undefined)	none
COC(=O)c1ccc(C23CC4(C2)[C@H](CN(Cc2ccc(-c5ccccc5)cc2)[C@@H]4c2ccccc2)C3c2ccccc2)cc1 (some centres undefined)	none
Cc1nn(C)c(C(=O)NNC(=S)Nc2ccc(F)cc2)c1[N+](=O)[O-]	none
CC1CCCCN1C(=O)C1CCN(c2nc(-c3ccccc3)nc3c2CCC3)CC1 (centres undefined)	none (no result: KCC2 mod)
CC(C)CCN1C(=O)c2ccc(C(=O)Nc3ccc(Br)cc3C(=O)O)cc2C1=O	KCNQ1 block 6 (no result: KCC2 mod)
C=CC[n+]1c(/C=C/c2ccc(OC(C)=O)c(OC)c2)ccc2ccccc21	KCNQ1 pot 12 (no result: KCC2 mod)
CCOc1ccccc1C(=O)NC(C(=O)N(C)Cc1ccc2c(c1)OCO2)C(C)C (centres undefined)	KCNK3 block -9.2 (no result: hERG protect, KCNQ1 pot, KCNK9 block, KCC2 mod, KCNQ1 block)
O=C(CSc1nc2ccc(Nc3nc(N4CCCC4)nc(N4CCCC4)n3)cc2s1)NCc1ccco1	KCNQ1 block 8
Cc1ccc(S(=O)(=O)NC(C)C(c2cccs2)N2CCN(C)CC2)cc1 (centres undefined)	none
